Screening data: PubChem BioAssay, several laboratories
CHOP inh = blocks CHOP induction under ER stress; CHO-K1 CHOP-promoter luciferase, tunicamycin-induced, 15-18 h; hit rate 3.8% among 220,000; inhibition, % at 10 µM;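 active = compounds that reduced the stress-induced luciferase reporter signal by more than about 70% of percent inhibition, limit read from the data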;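 also: 0% = tunicamycin plus vehicle and 100% = wells without tunicamycin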
T cruzi inh = blocks replication of Trypanosoma cruzi. T. cruzi beta-gal in NIH3T3, luminescence, 90 h. inhibition, % (no concentration beside the values). hit rate 1.4% among 300,000;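 active = mean inhibition across valid replicates above about 55%, limit read from the data; inconclusive = mean below that limit but half or more replicates reach it; inactive = mean below it, under half of replicates reach it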;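 also: signal also drops with host cell toxicity which is not excluded here; 0% = plate median of DMSO wells and 100% = zero luminescence signal; higher percent means less beta-gal luminescence so fewer parasites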
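System – NIH/3T3 host cells with β-galactosidase reporter T. cruzi · Doses – single 50 nL compound addition per well in DMSO · Reagent – 5000 T. cruzi trypomastigotes/well · Medium – Low-serum DMEM with 2% FBS · Timing – ≥90 h infection period, 3 h prior cell attachment · Evaluation – parasite load inhibition, % · Technique – GalScreen luminescence, 60 min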
UPR CHOP act = apoptotic UPR (CHOP) activation. CHO-CHOP luciferase reporter, luminescence; percent of tunicamycin response over DMSO baseline. AID 449763. hit rate 0.34% among 330,000. activation, % at 10 µM;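 active = at 10 µM dose, activation of 40% or more, normalized to positive control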;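 also: 100% = tunicamycin at 10 µg/mL and 0% = DMSO alone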
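Test system: CHO-CHOP cells, stable luciferase reporter of PERK-eIF2a-CHOP signalling | Quantity: 500 CHO-CHOP cells per well | Buffer or medium: F12 plus 10% serum | Compound dosing: 10 µM single point, 0.5% DMSO | Schedule: 6 h compound treatment, 37 °C | Signal: Luciferase luminescence | Control set: Tunicamycin high control, DMSO low control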
UPR XBP1 act = adaptive UPR (XBP1) activation | hit rate 0.33% among 330,000 | AID 463104 | CHO-XBP1 luciferase reporter, IRE1-XBP1 UPR activation, luminescence; percent of tunicamycin response, DMSO as zero | activation, % at 20 µM;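 active = versus positive control, 20 µM dose yields 30% or more activation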;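 also: 100% = tunicamycin at 10 µg/mL and 0% = DMSO only wells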
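Material: CHO cell line with stable XBP1 luciferase reporter; schedule: 16-18 h cell attachment at 37 °C, then 6 h compound exposure; signal: glow luminescence from Steady-Glo reagent; medium: serum-containing F12 medium, 10% FBS; benchmarks: tunicamycin 10 µg/mL and vehicle-only wells; read-out: percent activation relative to tunicamycin reference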
L major viab = inhibitors of Leishmania major promastigote growth. inhibition, % at 10 µM. Leishmania major promastigotes, resazurin fluorescence viability. hit rate 9% among 200,000; in the data active = inhibition above about 50%;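 also: promastigotes grown with compound for 44 hours at 28 °C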
Dynein transport = blocks dynein driven cargo transport along microtubules; 3617.4 mouse cells, GR-EGFP nuclear translocation imaging; test concentration mostly 20 µM; stimulated with dexamethasone, 1 µM; active compounds read low; z-score, hits read low; hit rate 0.47% among 220,000;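 active = plate z-score of nuclear minus cytoplasmic receptor signal below a set negative limit, without overly bright fluorescence or cell loss, cut at about -3.5 in these data, passing the limit was not always enough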;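 also: z-score of nuclear minus cytoplasmic ring GR-EGFP intensity difference per well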
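Buffer or medium: Induction medium lacking tetracycline, stripped serum | Also added: Dexamethasone agonist, 1.0 µM final, for 30 min | Timing: 48 h induction, 1 h compound, 30 min dex at 37 °C | Detection: Formaldehyde fixation, Hoechst nuclear stain, 10x automated fluorescence imaging | Measure: Nuclear versus cytoplasmic GR-EGFP signal, averaged per well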
XBP1 UPR conf = adaptive UPR (XBP1) activation, confirmed; shares compounds with UPR XBP1 act; CHO-XBP1 IRE1-XBP1 luciferase reporter, luminescence; activation, % at 20 µM; hit rate 63% among 1,000; AID 485299;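 active = reporter signal at least 30% of the positive control's activation in two or more of four replicate wells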;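 also: plate controls were DMSO negative control for no effect and tunicamycin 10 µg/mL positive control for full effect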
Numbers without * were called inactive; ? = inconclusive; . = not tested or not shown. The full list was thinned out, with hits kept by preference.

SMILES | CHOP inh | T cruzi inh | UPR CHOP act | UPR XBP1 act | L major viab | Dynein transport | XBP1 UPR conf
CCOC(=O)/C=c1\s/c(=C\c2ccc(C)cc2)c(=O)n1CC(=O)NCc1ccco1 | 64 | 2 | 0 | 55* | 44 | -0.98 | 1
Cc1ccnn1-c1ccc(C(=O)N2CCCN(S(=O)(=O)c3ccc(F)cc3)CC2)cc1 | . | . | 0 | -4 | . | . | .
Cc1cccc(C)c1NC(=O)CN(C)C(=O)c1ccc2nc[nH]c2c1 | . | -3 | 0 | -2 | . | . | .
c1cc(SC2CCCCC2)cc(-c2nc3cnccn3c2NC2CCCCC2)c1 | . | . | 8 | 196* | . | . | 171*
Cc1cc(N2C(=O)C(=O)/C(=C(/O)c3ccc(F)cc3)C2c2ccc(Cl)cc2)no1 (stereo unspecified) | 55 | -14 | -1 | 33* | -7 | -0.21 | 2
O=c1c2ccccc2nc(CSc2nnnn2-c2ccccc2)n1-c1ccccc1Cl | 71* | -3 | 35 | 52* | -1 | -0.23 | 22
O=C(Cn1[nH]c(=O)c2ccccc2c1=O)NCCN1C(=O)S/C(=C\c2ccccc2)C1=O | . | . | 2 | -1 | . | . | .
O=C(c1ccc(-c2ccccc2)cc1)C1CCCN(C(=O)c2ccncc2)C1 (stereo unspecified) | 26 | 28 | -1 | -2 | 17 | 0.55 | .
CC1CCCN(S(=O)(=O)c2cccc(C(=O)NCC3CCCO3)c2)C1 (stereo unspecified) | . | . | -1 | -2 | . | . | .
O=C(N/N=C/c1ccccc1)c1cccc2ccccc12 | . | 5 | 8 | 2 | . | . | .
COc1ccccc1NC(=O)NC1CCS(=O)(=O)C1 (stereo unspecified) | . | 4 | 3 | 13 | . | . | .
O=C(N/N=C/c1ccc(Cl)cc1)c1sccc1OCc1ccc(F)cc1 | -7 | 29 | 3 | 50* | 85* | . | 55*
C[C@H]1[C@H](C)CC[C@]2(C(=O)O)CC[C@]3(C)C(=CC[C@@H]4[C@@]5(C)CC[C@H](O)C(C)(C)[C@@H]5CC[C@]43C)[C@H]12 | 73* | 3 | 1 | 39* | . | 0.3 | 18
COc1ccc(OC)c(C2CC(c3c(-c4ccccc4)c4cc(Cl)ccc4[nH]c3=O)=NN2S(C)(=O)=O)c1 (stereo unspecified) | -1 | 25 | 2 | 54* | -1 | 0.32 | 20
Cc1cc(C)n(-c2ccc(C(=O)Nc3ccc(S(=O)(=O)N(C)C)cc3)cc2)n1 | 27 | 11 | 2 | 1 | 10 | -0.13 | .
CCOc1cc(/C=N\Nc2ccc([N+](=O)[O-])cc2)ccc1OCC(=O)Nc1ccc(C)c(C)c1 | 27 | 11 | 7 | 44* | -4 | -0.95 | 66*
O=C(COC(=O)C1=COCCO1)Nc1ccc(Br)cc1Br | . | . | 1 | 5 | . | . | .
Cc1ccccc1NC(=O)Nc1nnc(Cc2ccc([N+](=O)[O-])cc2)s1 | 91* | 13 | 5 | 73* | 4 | 0.44 | 3
COc1ccc(/C=C2\Sc3ccc(C(=O)NC4CC4)cc3N(C)C2=O)cc1OC | . | 8 | 0 | 1 | . | . | .
CCOC(=S)SCC(=O)Nc1nc(-c2ccc(Br)cc2)cs1 | 82* | 53 | 4 | 93* | 11 | -1.7 | 164*
COc1cccc(C(=O)Nc2ccc3c(c2)C(=O)c2ccccc2C3=O)c1 | 12 | 9 | 24 | 91* | 11 | 0.94 | 4
O=C(CSc1ncnc2c1oc1ccccc12)Nc1cccc(Cl)c1 | 66 | 20 | 2 | 1 | -1 | -0.68 | .
Oc1ccc2ccccc2c1C=Nc1ccccc1-c1nc2ccccc2[nH]1 | 73* | -23 | 26 | 37* | 23 | -1.1 | 5
CNC(=S)N/N=C1\C(=O)c2cccc3cccc1c23 | -129 | 47 | 33 | 33* | 37 | 0.84 | 22
C[C@H]1[C@H](C)CC[C@]2(C(=O)O)CC[C@]3(C)C(=CC[C@@H]4[C@@]5(C)C[C@@H](O)[C@H](O)C(C)(C)[C@@H]5CC[C@]43C)[C@H]12 | 72* | 17 | 1 | 103* | -10 | 0.96 | 124*
SMILES | CHOP inh | T cruzi inh | UPR CHOP act | UPR XBP1 act | L major viab | Dynein transport | XBP1 UPR conf
CCCn1c(N)c(C(=O)CN(C)CC(=O)Nc2cc(C)ccc2C)c(=O)[nH]c1=O | . | . | 0 | -4 | . | . | .
COc1cccc(/C=N/NC(=O)NC23CC4CC(CC(C4)C2)C3)c1O | . | -6 | 0 | 8 | . | . | .
O=C(/C=C/c1ccc(Cl)cc1)N1CCN(c2c(Cl)cccc2[N+](=O)[O-])CC1 | 14 | 40 | -1 | -4 | 21 | -0.71 | .
COc1cccc(Oc2cnc(N)nc2-c2ccc(OC)cc2O)c1 | . | -2 | 0 | 4 | 36 | 2.8 | .
COc1ccccc1N1C(=NC(=O)COc2ccccc2)SC2CS(=O)(=O)CC21 (stereo unspecified) | . | -4 | 1 | -3 | . | . | .
CCCc1c(C)[nH]c2ccc(C(=O)O)cc2c1=S | -20 | -8 | . | . | . | -0.36 | .
O=[N+]([O-])c1ccc(-c2nc(Nc3cccc(O)c3)c3ccccc3n2)cc1 | . | -14 | 5 | 34* | . | . | 20
CCNc1nc(NCC)n2c(SC(C(=O)Nc3cc(Cl)cc(Cl)c3)c3ccccc3)nnc2n1 (stereo unspecified) | 90* | 27 | 15 | 90* | 5 | -0.34 | 25
CCCCCNS(=O)(=O)c1cc2c3c(c1)CCC(=O)N3CCC2 | . | -25 | 1 | -4 | . | . | .
CCOc1ncccc1C(=O)NCC(c1ccco1)N1CCCCC1 (stereo unspecified) | . | . | 0 | -3 | . | . | .
O=C(NCC1CC1)c1cccc2c1C(=O)c1ccc(-c3ccc(OC(F)(F)F)cc3)cc1S2(=O)=O | . | . | 20 | 41* | . | . | 42*
Cc1cc([N+](=O)[O-])nn1CCCC(=O)Nc1cc(Cl)ccc1Cl | -16 | -13 | 3 | -1 | 13 | 0.2 | .
CC(=O)N1CCOc2ccc(S(=O)(=O)NCCc3ccc(Cl)cc3)cc21 | . | 5 | -1 | -6 | . | . | .
OCC1(Cc2ccccc2)CCN(Cc2cccc(F)c2F)CC1 | 22 | -6 | 0 | 1 | 13 | -0.45 | .
CC(NC(=O)CNC(=O)c1ccccc1F)c1ccc(-n2ccnc2)cc1 (stereo unspecified) | . | . | 0 | 1 | . | . | .
Cc1ccc(-n2nc3c(N4CCC(C(=O)NCCc5ccccc5C)CC4)nnc(C)c3c2C)cc1 | . | 55* | 3 | 39* | . | . | 30*
CCCCN1C(=O)C(=O)c2cc(Cl)ccc21 | . | . | 7 | 42* | . | . | 38*
Cc1ccc(NC(=O)c2cc(S(=O)(=O)N(C)C)ccc2N2CCCC2)cc1F | . | 11 | 13 | 39* | . | . | 64*
CCN1CC(CN(C)Cc2nc(Cc3ccccc3)no2)CC1=O (stereo unspecified) | -1 | -4 | -2 | -1 | -5 | -0.72 | .
COC(=O)C1C(O)=C(C=Nc2cccc3ccccc23)C(=O)CC1(C)C (stereo unspecified) | 52 | 10 | 9 | 121* | . | -0.27 | 110*
